Calls of active or inactive are those of the source. The rule behind the calls is not given here.
How the values were obtained:
MCF7 [1] = test: Cytotoxicity against human estrogen-starved estrogen-sensitive MCF7 cells assessed as cell growth at 1 uM after 7 days by MTS assay relative to control; assay type: functional; conditions: MCF7, 168 h, read-out: Activity
Method in brief: (§1)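 MCF-7 (DMEM-F12) or T-47D (RPMI) cells are kept in medium with insulin (50 ng/mL) and 5% dextran-coated charcoal-treated FBS, seeded at 3000 cells/well. After 48 h, medium is replaced with medium containing compound, renewed every two days, and cells grow seven days. Growth is read by CellTiter 96 aqueous (MTS) assay as % proliferation vs basal control (0%). Scored −/+/++/+++ bands.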

[2] = target: T1, Very-long-chain 3-oxoacyl-CoA reductase (Homo sapiens) (UniProt Q53GQ0); test: Inhibition of 17-beta HSD12 (unknown origin) transfected in HEK293 cells using [14C]E1 as substrate at 10 uM; assay type: cell-based
T1 sequence (whole entry): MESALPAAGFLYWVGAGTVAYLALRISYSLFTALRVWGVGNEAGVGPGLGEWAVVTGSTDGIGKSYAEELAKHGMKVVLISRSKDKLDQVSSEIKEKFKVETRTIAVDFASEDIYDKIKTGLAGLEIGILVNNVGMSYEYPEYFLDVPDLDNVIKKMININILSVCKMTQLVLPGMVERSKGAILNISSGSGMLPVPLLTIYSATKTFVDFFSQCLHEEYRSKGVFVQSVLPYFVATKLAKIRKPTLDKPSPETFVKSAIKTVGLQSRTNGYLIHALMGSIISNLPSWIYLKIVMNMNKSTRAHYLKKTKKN
Method in brief: (§2)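 Stably transfected HEK-293 cells in stripped-serum MEM with G418 and insulin, seeded 48 h. Then treated with compound in DMSO (<0.5% final) plus 60 nM substrate: [14C]-E2 for 17β-HSD2, [14C]-E1 for 17β-HSD7 and 17β-HSD12. Stopped at 12–25% substrate conversion; ether extraction, TLC, radiolabel quantification; triplicates, at least two experiments.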

[3] = target: T2, 17-beta-hydroxysteroid dehydrogenase type 1 (Homo sapiens) (UniProt P14061); test: Irreversible inhibition of 17-beta HSD1 (unknown origin) using [14C]E1 as substrate at 0.1 to 0.5 uM after 45 mins by thin layer chromatography
T2 sequence (whole entry): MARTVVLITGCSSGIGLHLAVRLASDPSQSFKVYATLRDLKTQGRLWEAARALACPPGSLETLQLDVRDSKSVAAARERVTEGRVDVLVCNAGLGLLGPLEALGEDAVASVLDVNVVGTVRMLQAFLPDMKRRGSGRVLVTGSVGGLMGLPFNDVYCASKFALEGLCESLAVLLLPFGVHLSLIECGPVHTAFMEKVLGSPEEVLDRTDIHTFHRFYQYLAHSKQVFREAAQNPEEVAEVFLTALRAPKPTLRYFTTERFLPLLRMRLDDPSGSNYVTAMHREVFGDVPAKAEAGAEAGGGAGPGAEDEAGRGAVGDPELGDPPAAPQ
Method in brief: (§3)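 Purified 17β-HSD1 in buffer (100 mM Tris, 20% glycerol, 0.2 mg/mL BSA, 2 mM EDTA) with 1 mM NADPH, preincubated at 37 °C with inhibitor (0, 100 or 500 nM), with or without unlabeled E1 (500 nM), over varying times. Then diluted 1:20 with [14C]-E1 (60 nM final), 45 min at 37 °C. Ether extraction, TLC, radiolabel quantification; activity as % of initial; triplicate.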

[4] = target: T2, 17-beta-hydroxysteroid dehydrogenase type 1 (Homo sapiens); test: Competitive inhibition of 17-beta HSD1 (unknown origin) using [14C]E1/E1 as substrate assessed as transformation of [14C]E1 to [14C]E2 at 0.1 to 0.5 uM after 45 mins by thin layer chromatography; method in brief: as §3
Cytochrome P450 3A4 = Cytochrome P450 3A4 (Homo sapiens, UniProt P08684); test: Inhibition of CYP3A4 (unknown origin) by fluorescence assay; assay type: ADME
Sequence of Cytochrome P450 3A4 (P08684 whole entry): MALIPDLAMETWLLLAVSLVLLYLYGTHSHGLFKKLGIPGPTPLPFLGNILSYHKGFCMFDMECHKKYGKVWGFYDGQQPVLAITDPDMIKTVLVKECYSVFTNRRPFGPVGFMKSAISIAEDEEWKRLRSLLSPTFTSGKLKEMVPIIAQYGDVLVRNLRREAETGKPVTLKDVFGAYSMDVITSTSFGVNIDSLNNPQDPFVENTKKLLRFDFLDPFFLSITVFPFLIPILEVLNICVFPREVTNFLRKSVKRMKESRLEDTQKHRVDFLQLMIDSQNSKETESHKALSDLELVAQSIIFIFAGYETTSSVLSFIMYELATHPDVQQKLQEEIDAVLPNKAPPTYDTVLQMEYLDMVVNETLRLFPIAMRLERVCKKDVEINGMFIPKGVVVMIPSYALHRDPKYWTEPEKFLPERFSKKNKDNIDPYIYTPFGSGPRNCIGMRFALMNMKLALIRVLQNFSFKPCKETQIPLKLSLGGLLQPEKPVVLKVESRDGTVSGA
Method in brief: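 Commercial CYP3A4 kit with dibenzylfluorescein as substrate, read by fluorescence of its enzymatic product. Compound dissolved in DMSO/acetonitrile (5:95). IC50 from means of at least two experiments in triplicate.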

[5] = target: T3, 3-keto-steroid reductase/17-beta-hydroxysteroid dehydrogenase 7 (Homo sapiens) (UniProt P56937); test: Inhibition of 17-beta HSD7 (unknown origin) transfected in HEK293 cells using [14C]E1 as substrate at 10 uM; assay type: cell-based; method in brief: as §2
T3 sequence (whole entry): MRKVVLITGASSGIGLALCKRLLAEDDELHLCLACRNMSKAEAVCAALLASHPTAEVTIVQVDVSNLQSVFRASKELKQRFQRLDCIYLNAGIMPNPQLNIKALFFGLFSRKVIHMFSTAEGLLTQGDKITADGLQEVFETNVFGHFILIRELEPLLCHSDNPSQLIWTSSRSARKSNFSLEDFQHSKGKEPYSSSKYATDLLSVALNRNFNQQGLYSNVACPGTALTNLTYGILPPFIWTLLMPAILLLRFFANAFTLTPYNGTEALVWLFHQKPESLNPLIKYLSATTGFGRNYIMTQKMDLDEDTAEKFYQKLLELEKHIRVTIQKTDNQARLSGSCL

MCF7 [6] = test: Cytotoxicity against human estrogen-starved estrogen-sensitive MCF7 cells assessed as cell growth at 0.1 uM after 7 days by MTS assay relative to control; assay type: functional; conditions: MCF7, 168 h, read-out: Activity; method in brief: as §1
[7] = target: T2, 17-beta-hydroxysteroid dehydrogenase type 1 (Homo sapiens); test: Inhibition of 17-beta HSD1 (unknown origin) using [14C]E1 as substrate at 0.1 to 0.5 uM by thin layer chromatography; conditions: TDE = time-dependent effect; method in brief: as §3
[8] = target: T4, 17-beta-hydroxysteroid dehydrogenase type 2 (Homo sapiens) (UniProt P37059); test: Inhibition of 17-beta HSD2 (unknown origin) transfected in HEK293 cells using [14C]E2 as substrate at 10 uM; assay type: cell-based; method in brief: as §2
T4 sequence (whole entry): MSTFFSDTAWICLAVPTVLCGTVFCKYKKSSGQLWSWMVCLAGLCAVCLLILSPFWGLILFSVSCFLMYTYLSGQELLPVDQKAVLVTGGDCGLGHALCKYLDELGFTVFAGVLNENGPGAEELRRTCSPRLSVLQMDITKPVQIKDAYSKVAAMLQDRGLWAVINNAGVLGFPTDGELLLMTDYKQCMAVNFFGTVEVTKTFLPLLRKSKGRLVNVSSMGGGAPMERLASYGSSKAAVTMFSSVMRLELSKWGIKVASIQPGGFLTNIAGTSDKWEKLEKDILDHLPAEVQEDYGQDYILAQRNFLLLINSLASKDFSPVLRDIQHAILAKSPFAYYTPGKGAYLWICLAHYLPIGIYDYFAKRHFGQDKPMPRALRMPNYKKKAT

[9] = target: T5, 17-beta-hydroxysteroid dehydrogenase type 1 (Homo sapiens, UniProt P14061); test: Inhibition of 17-beta HSD1 in human T47D cells; assay type: cell-based
T5 sequence (P14061 whole entry): T2 sequence (whole entry)
Method in brief: (§4)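 Intact T-47D cells in RPMI with insulin (50 ng/mL) and 5% dextran-charcoal-treated FBS. After 24 h, inhibitor (from EtOH stock) added at 0.1 or 1 μM for screening or 1 nM–10 μM for IC50, with [14C]-E1 (60 nM), for 24 h. Ether extraction, TLC (toluene/acetone 4:1). IC50 = concentration halving E1→E2 conversion; triplicates, at least two experiments.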

T47D [10] = test: Cytotoxicity against human estrogen-starved estrogen-sensitive T47D cells assessed as cell growth at 0.1 uM after 7 days by MTS assay relative to control; assay type: functional; conditions: 168 h, read-out: Activity; method in brief: as §1
[11] = target: T2, 17-beta-hydroxysteroid dehydrogenase type 1 (Homo sapiens); test: Inhibition of 17-beta HSD1 in human T47D cells assessed as transformation of [14C]E1 to [14C]E2 at 0.1 uM after 24 hrs by thin layer chromatography; assay type: cell-based
Method in brief: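 T-47D cells (endogenous 17β-HSD1) are seeded at 3000 cells/well in RPMI with insulin (50 ng/mL) and 5% charcoal-stripped FBS. After 24 h, compound (from EtOH stock, 0.1 μM final) is added with [14C]-E1 (60 nM) for 24 h. Steroids are extracted into diethyl ether, separated by silica TLC (toluene/acetone 4:1) and quantified. Mean ± SD of ≥2 independent experiments in triplicate.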

T47D [12] = test: Cytotoxicity against human estrogen-starved estrogen-sensitive T47D cells assessed as cell growth at 1 uM after 7 days by MTS assay relative to control; assay type: functional; conditions: 168 h, read-out: Activity; method in brief: as §1
[13] = target: T5, 17-beta-hydroxysteroid dehydrogenase type 1; test: Inhibition of 17-beta HSD1 in human T47D cells assessed as transformation of [14C]E1 to [14C]E2 after 24 hrs by thin layer chromatography; assay type: cell-based; method in brief: as §4

C[C@]12CC[C@@H]3c4ccc(CCBr)cc4CC[C@H]3[C@@H]1C[C@H](Cc1cccc(C(N)=O)c1)[C@@H]2O
percent proliferation above basal control at 1 µM (MCF7 [1]): 0%
inhibition [2]: 34%
inhibition [3]: Active
inhibition [4]: Active
IC50 (Cytochrome P450 3A4): 3900 nM
inhibition [5]: 9%
percent proliferation above basal control at 0.1 µM (MCF7 [6]): 0%
inhibition [7]: tde
inhibition [8]: 7%
IC50 [9]: 97 nM

C[C@]12CC[C@@H]3c4ccc(OCCBr)cc4CC[C@H]3[C@@H]1C[C@H](Cc1cccc(C(N)=O)c1)[C@@H]2O
percent proliferation above basal control at 0.1 µM (T47D [10]): 0%
inhibition [11]: 37%
% proliferation above basal control (0% = control) at 1 µM (T47D [12]): 0%
IC50 [13]: 172 nM

C[C@]12CC[C@@H]3c4ccc(CCCBr)cc4CC[C@H]3[C@@H]1C[C@H](Cc1cccc(C(N)=O)c1)[C@@H]2O
percent proliferation above basal control at 0.1 µM (T47D [10]): 0%
inhibition [11]: 41%
% proliferation above basal control (0% = control) at 1 µM (T47D [12]): 0%
IC50 [13]: 153 nM

C[C@]12CC[C@@H]3c4ccc(O)cc4CC[C@H]3[C@@H]1C[C@H](Cc1cccc(C(N)=O)c1)[C@@H]2O
percent proliferation above basal control at 1 µM (MCF7 [1]): > 30%
inhibition [2]: 6%
inhibition [11]: 72%
IC50 (Cytochrome P450 3A4): 1500 nM
inhibition [5]: 0%
percent proliferation above basal control at 0.1 µM (MCF7 [6]): > 30%
inhibition [8]: 0%
